Assay results published in ChEMBL document CHEMBL5661979, “Pharmacological inhibition of BMK1 suppresses tumor growth through promyelocytic leukemia protein” (Cancer Cell, 2010).
Active and inactive are the calls of the source. The rule behind the calls is not given here.

Legend:
[1] = molecular target: Serine/threonine-protein kinase 38 (Homo sapiens, UniProt Q15208); experiment: Inhibition of NDR1 in human HeLa cells lysate at 50 uM pre incubated for 15 mins followed by ATP acyl phosphate probe addition and measured after 10 mins by LC-MS/MS analysis relative to control; format: subcellular; conditions: time 25.0 min
[2] = molecular target: Cyclin-dependent kinase 5 (Homo sapiens, UniProt Q00535); experiment: Inhibition of CDK5 in human HeLa cells lysate pre incubated for 15 mins followed by ADP acyl phosphate probe addition and measured after 10 mins by LC-MS/MS analysis; format: subcellular
Procedure, shortened: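 KiNativ profiling in HeLa lysate (5 mg/mL total protein). Lysate incubated 15 min with inhibitor at 50, 10, 2, 0.8 or 0 μM. ATP or ADP acylphosphate probe then added (5 μM final) and reacted 10 min. Reaction stopped with urea and analysed by targeted MS, using up to four fragment ions per kinase peptide-probe conjugate. % inhibition taken against untreated lysate. Run in duplicate.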

[3] = molecular target: Epidermal growth factor receptor (Homo sapiens, UniProt P00533); experiment: Inhibition of EGFR in human HeLa cells lysate pre incubated for 15 mins followed by ADP acyl phosphate probe addition and measured after 10 mins by LC-MS/MS analysis; format: subcellular
[4] = molecular target: IKK epsilon/TBK1 (Homo sapiens) (UniProt Q14164+Q9UHD2); experiment: Inhibition of IKKE/TBK1 in human HeLa cells lysate at 2 uM pre incubated for 15 mins followed by ADP acyl phosphate probe addition and measured after 10 mins by LC-MS/MS analysis relative to control; format: subcellular; conditions: time 25.0 min
[5] = molecular target: Mitogen-activated protein kinase 7 (Mus musculus) (UniProt Q9WVS8); experiment: Inhibition of BMK1 in mouse MEF cells transfected with PML2D S403D/T409D mutant assessed as increase in p21 protein expression at 5 uM incubated for 16 hrs by Western blot analysis; format: cell-based
Procedure, shortened: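 Pml−/− MEFs infected with Ad-EV, Ad-PML or Ad-PML2D. Three days later treated ±5 μM inhibitor for 16 h. p21 western blot quantified by densitometry and normalized to GAPDH, relative to untreated Ad-EV-infected Pml−/− cells set as 1. n = 3, ±SEM.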

[6] = molecular target: Mitogen-activated protein kinase kinase kinase kinase 2 (Homo sapiens, UniProt Q12851); experiment: Inhibition of GCK in human HeLa cells lysate pre incubated for 15 mins followed by ADP acyl phosphate probe addition and measured after 10 mins by LC-MS/MS analysis; format: subcellular
[7] = Inhibition of CK1g1/g2/g3 in human HeLa cells lysate at 10 uM pre incubated for 15 mins followed by ADP acyl phosphate probe addition and measured after 10 mins by LC-MS/MS analysis relative to control; conditions: 25 min, condition cancer
[8] = molecular target: Serine/threonine-protein kinase 38-like (Homo sapiens, UniProt Q9Y2H1); experiment: Inhibition of NDR2 in human HeLa cells lysate at 10 uM pre incubated for 15 mins followed by ADP acyl phosphate probe addition and measured after 10 mins by LC-MS/MS analysis relative to control; format: subcellular; conditions: time 25.0 min
[9] = molecular target: Serine/threonine-protein kinase 3/4 (Homo sapiens) (UniProt Q13043+Q13188); experiment: Inhibition of MST1/2 in human HeLa cells lysate at 2 uM pre incubated for 15 mins followed by ATP acyl phosphate probe addition and measured after 10 mins by LC-MS/MS analysis relative to control; format: subcellular; conditions: time 25.0 min
[10] = molecular target: T1, Serine/threonine-protein kinase tousled-like 1 (Homo sapiens) (UniProt Q9UKI8); experiment: Inhibition of TLK1 in human HeLa cells lysate at 10 uM pre incubated for 15 mins followed by ADP acyl phosphate probe addition and measured after 10 mins by LC-MS/MS analysis relative to control; format: subcellular; conditions: time 25.0 min
T1 sequence (whole entry): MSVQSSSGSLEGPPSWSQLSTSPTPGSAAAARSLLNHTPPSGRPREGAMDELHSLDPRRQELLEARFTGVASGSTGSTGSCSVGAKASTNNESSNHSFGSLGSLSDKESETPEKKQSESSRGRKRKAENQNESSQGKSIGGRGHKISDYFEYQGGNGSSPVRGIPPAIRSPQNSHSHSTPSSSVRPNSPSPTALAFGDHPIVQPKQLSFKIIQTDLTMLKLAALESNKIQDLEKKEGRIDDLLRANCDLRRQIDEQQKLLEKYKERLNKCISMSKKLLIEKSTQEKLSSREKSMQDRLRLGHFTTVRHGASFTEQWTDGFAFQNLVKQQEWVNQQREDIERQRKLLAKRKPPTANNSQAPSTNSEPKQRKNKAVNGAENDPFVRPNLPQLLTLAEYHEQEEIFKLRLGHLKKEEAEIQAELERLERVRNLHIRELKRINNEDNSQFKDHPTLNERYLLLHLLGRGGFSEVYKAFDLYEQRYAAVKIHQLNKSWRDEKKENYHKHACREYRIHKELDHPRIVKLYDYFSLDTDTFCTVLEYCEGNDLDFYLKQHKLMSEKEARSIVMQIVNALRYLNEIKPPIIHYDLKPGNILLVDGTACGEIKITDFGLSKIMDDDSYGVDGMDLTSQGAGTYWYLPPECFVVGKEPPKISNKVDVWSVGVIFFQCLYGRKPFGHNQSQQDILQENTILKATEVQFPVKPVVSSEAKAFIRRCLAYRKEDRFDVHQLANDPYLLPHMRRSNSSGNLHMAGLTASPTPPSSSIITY

Aurora kinase A = Aurora kinase A (Homo sapiens, UniProt O14965); experiment: Inhibition of AURA in human HeLa cells lysate pre incubated for 15 mins followed by ATP acyl phosphate probe addition and measured after 10 mins by LC-MS/MS analysis; format: subcellular
Procedure, shortened: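 KiNativ-type profiling in HeLa lysate (5 mg/mL total protein). Lysate preincubated 15 min with inhibitor at 50, 10, 2, 0.8 or 0 μM, then ATP or ADP acylphosphate probe added (5 μM final) for 10 min. Reaction stopped with urea and analysed by targeted MS, using up to four fragment ions per kinase peptide-probe conjugate. % inhibition calculated against untreated lysate. Duplicate reactions.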

[11] = molecular target: T2, Phosphatidylinositol 5-phosphate 4-kinase type-2 gamma (Homo sapiens) (UniProt Q8TBX8); experiment: Inhibition of PIP5K2C LIP2 site in human HeLa cells lysate at 2 uM pre incubated for 15 mins followed by ATP acyl phosphate probe addition and measured after 10 mins by LC-MS/MS analysis relative to control; format: subcellular; conditions: time 25.0 min
T2 sequence (whole entry): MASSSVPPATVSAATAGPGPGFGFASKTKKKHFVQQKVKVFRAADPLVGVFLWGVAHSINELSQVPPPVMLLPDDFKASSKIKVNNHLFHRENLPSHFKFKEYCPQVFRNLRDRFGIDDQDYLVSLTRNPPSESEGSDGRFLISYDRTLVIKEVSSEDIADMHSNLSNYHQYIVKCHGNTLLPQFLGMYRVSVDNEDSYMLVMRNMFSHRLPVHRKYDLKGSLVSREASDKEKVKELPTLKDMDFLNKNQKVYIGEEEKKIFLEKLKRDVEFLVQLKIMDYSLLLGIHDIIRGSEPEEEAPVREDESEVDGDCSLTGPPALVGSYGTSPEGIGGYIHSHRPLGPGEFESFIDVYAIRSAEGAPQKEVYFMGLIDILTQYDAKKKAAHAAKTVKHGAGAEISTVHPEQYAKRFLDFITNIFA

Sequence of Serine/threonine-protein kinase 3/4 (Homo sapiens) (Q13043 whole entry, looked up): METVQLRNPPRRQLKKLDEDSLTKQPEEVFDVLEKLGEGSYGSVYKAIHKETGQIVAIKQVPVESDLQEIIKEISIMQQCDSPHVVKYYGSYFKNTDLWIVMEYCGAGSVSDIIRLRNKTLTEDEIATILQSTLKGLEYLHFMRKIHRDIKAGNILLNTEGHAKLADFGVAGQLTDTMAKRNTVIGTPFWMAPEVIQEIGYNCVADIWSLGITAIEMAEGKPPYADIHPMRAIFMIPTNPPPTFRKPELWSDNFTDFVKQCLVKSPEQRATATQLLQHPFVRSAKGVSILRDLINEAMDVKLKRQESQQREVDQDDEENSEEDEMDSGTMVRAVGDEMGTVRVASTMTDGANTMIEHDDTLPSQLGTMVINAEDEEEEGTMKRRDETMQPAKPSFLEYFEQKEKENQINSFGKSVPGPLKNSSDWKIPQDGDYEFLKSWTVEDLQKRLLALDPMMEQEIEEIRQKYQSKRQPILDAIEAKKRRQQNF
Sequence of Serine/threonine-protein kinase 3/4 (Homo sapiens) (Q13188 whole entry, looked up): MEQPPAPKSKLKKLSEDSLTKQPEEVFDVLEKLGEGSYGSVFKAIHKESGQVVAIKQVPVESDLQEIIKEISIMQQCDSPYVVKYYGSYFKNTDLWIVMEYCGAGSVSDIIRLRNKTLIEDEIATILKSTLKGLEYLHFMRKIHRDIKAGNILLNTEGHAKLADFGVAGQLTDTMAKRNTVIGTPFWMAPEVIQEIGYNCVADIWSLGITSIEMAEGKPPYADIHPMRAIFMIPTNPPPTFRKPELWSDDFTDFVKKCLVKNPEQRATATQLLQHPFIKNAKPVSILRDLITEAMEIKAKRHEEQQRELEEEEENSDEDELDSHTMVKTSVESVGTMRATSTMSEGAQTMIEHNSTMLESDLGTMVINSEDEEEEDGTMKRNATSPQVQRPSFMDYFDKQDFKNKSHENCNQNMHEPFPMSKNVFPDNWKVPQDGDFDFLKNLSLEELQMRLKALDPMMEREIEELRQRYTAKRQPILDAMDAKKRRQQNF
Sequence of Cyclin-dependent kinase 5 (Q00535 whole entry, the tested form may be a part): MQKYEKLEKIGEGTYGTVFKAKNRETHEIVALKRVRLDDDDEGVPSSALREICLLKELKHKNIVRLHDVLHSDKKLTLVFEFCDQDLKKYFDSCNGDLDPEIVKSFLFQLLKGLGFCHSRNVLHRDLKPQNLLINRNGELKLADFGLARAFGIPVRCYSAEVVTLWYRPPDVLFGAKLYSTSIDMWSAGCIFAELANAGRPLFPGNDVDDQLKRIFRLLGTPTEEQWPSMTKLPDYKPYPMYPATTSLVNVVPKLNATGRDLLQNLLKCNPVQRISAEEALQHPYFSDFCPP
Sequence of Epidermal growth factor receptor (P00533 whole entry): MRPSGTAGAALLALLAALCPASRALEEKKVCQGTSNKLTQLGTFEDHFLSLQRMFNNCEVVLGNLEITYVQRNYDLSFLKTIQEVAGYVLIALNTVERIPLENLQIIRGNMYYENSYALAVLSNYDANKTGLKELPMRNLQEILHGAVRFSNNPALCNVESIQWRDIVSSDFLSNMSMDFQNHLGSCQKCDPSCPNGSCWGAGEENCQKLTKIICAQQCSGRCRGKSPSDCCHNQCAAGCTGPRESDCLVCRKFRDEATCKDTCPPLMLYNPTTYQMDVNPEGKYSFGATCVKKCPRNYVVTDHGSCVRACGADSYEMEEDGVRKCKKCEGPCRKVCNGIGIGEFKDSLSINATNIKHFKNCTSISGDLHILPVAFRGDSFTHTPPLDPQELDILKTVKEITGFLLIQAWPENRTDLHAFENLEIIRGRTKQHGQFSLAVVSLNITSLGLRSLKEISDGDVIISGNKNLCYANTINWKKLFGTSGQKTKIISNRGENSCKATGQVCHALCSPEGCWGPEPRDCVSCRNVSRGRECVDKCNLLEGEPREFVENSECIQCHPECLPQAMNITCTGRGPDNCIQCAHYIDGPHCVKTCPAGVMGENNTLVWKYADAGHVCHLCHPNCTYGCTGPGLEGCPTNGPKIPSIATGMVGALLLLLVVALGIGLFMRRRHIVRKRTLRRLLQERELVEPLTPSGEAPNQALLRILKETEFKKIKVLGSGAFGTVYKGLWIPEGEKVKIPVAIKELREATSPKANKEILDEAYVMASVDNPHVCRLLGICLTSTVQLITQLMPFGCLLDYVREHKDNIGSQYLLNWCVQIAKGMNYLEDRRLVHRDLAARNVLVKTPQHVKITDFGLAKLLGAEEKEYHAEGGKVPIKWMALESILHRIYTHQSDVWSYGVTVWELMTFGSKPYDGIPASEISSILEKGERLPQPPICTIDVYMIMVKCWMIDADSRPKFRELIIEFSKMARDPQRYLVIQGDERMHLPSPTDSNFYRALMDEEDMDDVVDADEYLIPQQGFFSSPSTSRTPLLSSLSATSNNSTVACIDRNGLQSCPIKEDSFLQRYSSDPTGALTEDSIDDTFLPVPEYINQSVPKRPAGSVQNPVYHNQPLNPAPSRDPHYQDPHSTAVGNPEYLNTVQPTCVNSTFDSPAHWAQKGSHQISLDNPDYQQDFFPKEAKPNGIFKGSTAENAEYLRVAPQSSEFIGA
Sequence of Mitogen-activated protein kinase 7 (Mus musculus) (Q9WVS8 whole entry): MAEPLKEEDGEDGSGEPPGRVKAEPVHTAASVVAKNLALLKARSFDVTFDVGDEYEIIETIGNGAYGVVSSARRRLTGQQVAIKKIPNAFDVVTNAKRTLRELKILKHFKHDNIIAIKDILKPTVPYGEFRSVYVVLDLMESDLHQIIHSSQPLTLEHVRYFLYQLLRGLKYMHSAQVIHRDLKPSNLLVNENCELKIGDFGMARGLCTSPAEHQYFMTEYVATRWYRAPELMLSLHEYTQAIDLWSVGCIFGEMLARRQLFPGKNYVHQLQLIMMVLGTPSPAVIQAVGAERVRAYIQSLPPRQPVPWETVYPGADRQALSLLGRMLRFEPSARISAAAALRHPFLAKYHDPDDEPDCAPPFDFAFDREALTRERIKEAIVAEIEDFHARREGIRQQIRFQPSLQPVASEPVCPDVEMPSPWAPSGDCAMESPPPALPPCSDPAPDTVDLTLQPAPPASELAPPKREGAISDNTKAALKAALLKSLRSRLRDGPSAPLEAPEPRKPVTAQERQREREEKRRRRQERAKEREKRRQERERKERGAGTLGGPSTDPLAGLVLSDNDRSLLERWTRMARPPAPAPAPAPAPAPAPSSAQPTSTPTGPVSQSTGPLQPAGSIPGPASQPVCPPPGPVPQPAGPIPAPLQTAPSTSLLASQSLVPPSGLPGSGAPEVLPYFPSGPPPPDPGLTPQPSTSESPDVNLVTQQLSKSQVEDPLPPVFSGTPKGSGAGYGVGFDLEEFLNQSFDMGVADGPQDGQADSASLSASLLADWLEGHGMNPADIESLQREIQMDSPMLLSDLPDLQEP
Sequence of Aurora kinase A (O14965 whole entry, the tested form may be a part): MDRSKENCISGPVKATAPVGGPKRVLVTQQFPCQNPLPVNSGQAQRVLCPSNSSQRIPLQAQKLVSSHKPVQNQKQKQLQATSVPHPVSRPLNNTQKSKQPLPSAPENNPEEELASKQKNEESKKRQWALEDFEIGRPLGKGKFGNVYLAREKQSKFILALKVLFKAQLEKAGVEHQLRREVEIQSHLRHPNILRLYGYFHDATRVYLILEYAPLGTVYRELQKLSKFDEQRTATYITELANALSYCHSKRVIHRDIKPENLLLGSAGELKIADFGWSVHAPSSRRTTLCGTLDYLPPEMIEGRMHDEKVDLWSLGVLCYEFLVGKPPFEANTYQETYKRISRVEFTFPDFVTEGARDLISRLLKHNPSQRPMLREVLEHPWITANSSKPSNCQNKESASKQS
Sequence of Serine/threonine-protein kinase 38 (Q15208 2-465 limits assumed): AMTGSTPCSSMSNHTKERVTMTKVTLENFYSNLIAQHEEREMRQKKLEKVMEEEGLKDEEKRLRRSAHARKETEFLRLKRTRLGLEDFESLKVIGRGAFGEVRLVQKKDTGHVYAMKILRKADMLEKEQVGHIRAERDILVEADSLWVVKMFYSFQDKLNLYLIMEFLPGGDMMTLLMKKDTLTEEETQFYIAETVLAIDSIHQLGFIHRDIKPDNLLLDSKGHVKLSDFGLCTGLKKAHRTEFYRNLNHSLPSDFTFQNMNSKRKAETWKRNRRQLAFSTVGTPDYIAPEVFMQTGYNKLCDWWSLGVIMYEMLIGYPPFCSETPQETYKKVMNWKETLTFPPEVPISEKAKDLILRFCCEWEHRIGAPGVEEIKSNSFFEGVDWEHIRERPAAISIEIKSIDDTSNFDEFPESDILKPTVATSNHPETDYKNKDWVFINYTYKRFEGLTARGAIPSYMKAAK
Sequence of Mitogen-activated protein kinase kinase kinase kinase 2 (Q12851 whole entry): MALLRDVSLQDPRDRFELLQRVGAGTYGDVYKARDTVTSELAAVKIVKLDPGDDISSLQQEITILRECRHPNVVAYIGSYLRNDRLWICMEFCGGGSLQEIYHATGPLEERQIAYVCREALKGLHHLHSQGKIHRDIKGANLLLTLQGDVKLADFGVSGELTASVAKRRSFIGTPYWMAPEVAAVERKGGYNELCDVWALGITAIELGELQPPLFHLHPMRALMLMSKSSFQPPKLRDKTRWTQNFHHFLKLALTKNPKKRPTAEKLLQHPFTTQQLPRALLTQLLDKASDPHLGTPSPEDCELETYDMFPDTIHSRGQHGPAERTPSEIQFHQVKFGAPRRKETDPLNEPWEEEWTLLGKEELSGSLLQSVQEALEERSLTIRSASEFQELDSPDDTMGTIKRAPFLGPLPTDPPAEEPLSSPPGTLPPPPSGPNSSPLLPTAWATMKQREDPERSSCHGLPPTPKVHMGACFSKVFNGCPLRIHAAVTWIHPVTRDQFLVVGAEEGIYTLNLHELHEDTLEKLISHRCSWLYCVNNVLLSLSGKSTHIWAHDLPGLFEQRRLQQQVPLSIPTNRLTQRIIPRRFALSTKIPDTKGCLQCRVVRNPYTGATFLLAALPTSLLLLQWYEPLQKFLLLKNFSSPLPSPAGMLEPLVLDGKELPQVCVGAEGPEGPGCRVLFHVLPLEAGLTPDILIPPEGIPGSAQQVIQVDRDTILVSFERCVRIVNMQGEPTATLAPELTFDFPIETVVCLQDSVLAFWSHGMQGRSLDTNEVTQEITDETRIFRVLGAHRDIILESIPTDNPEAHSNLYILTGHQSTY

Molecule `CCOc1cc(N2CCC(O)CC2)ccc1Nc1ncc2c(n1)N(C)c1ccccc1C(=O)N2C` has an inhibition [1] of 5.3%, an IC50 [2] greater than 50 µM and an IC50 [3] greater than 50 µM. The inhibition [4] was -2.6%, the inhibition [5] was “inactive” and the IC50 [6] was greater than 50 µM. For the same molecule, the inhibition at 10 µM [7] was 18.1%, the inhibition [8] was 15.9% and the inhibition [9] was -9%. The inhibition [10] was 4.5%, the IC50 (Aurora kinase A) was greater than 50 µM and the inhibition [11] was 0.7%.
